Assay results from ChEMBL document CHEMBL1158708, “Cerylimycins [corrected] A and B: antibacterial triterpenes from the new species Tricholoma sp. AU1” (J Nat Prod, 2005).

Tests used:
Staphylococcus aureus = test: Antimicrobial activity against Staphylococcus aureus after 18 hrs; assay type: functional, organism-based
Method in brief: (§1)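 Strains grown on Mueller-Hinton agar, then in Mueller-Hinton broth with CaCl₂/MgCl₂ at 37 °C for 18 h. Serially diluted (K. pneumoniae and P. aeruginosa 10^-6, S. aureus 10^-8, S. pneumoniae 10^-4, as cfu/mL) and equilibrated 30 min at 37 °C. Incubated with samples, shaken at 37 °C and 60% humidity for 18 h. Read at OD650. Streptomycin 50 μg/mL control wells.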

Pseudomonas aeruginosa = test: Antimicrobial activity against Pseudomonas aeruginosa after 18 hrs; assay type: functional, organism-based; method in brief: as §1
Streptococcus pneumoniae = test: Antimicrobial activity against Streptococcus pneumoniae after 18 hrs; assay type: functional, organism-based; method in brief: as §1
Klebsiella pneumoniae = test: Antimicrobial activity against Klebsiella pneumoniae after 18 hrs; assay type: functional, organism-based; method in brief: as §1
THP-1 = test: Cytotoxicity against human THP1 cells after 72 hrs by WST-1 assay; assay type: cell-based; conditions: THP-1, 72 h
Method in brief: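 THP-1 cells kept in RPMI 1640 with 10% FBS, 2 mM L-glutamine, penicillin/streptomycin and 10 μM 2-mercaptoethanol at 37 °C, 5% CO₂. Seeded at 2.5 × 10⁴ cells/well and exposed to samples at 250 μg/mL final for 72 h. WST-1 added for 1–2 h, absorbance read at 450 nm. Controls were 10 μM camptothecin and 0.1% DMSO.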

| SMILES | IC50 (Staphylococcus aureus) | IC50 (Pseudomonas aeruginosa) | IC50 (Streptococcus pneumoniae) | IC50 (Klebsiella pneumoniae) | IC50 (THP-1) |
| --- | --- | --- | --- | --- | --- |
| C=C1CC[C@H]2C(C)(C)[C@H](O)CC[C@]2(C)[C@@H]1C[C@@H]1CCC(=C)[C@H](CC/C(C)=C/CO)[C@@]1(C)C(=O)O [TRICHOMYCIN B] | 12 µM | > 473 µM | 6 µM | > 473 µM | 640 µM |
| C=C1CC[C@H]2C(C)(C)[C@H](O)CC[C@]2(C)[C@@H]1C[C@@H]1CCC(=C)[C@H](CC/C(C)=C/COC=O)[C@@]1(C)C(=O)O [TRICHOMYCIN A] | 12 µM | > 500 µM | 5 µM | > 500 µM | > 1000 µM |
